In ChEMBL document CHEMBL1131298 (J Med Chem, 1998):

Assay: Kinetic parameter(rate of catalysis) was evaluated
Type: ADME
Settings: not given; call rule not given here

SMILES | k cat [s⁻¹]
O=C(O)CC[C@H](NC(=O)Nc1ccc(CO)cc1)C(=O)O | 65.4
O=C(O)CC[C@H](NC(=O)Oc1ccc(COC(=O)Oc2ccc(N(CCCl)CCCl)cc2)cc1)C(=O)O | < 10
O=C(O)CC[C@H](NC(=O)Nc1ccc(COC(=O)Nc2ccc(N(CCCl)CCCl)cc2)cc1)C(=O)O | 50
O=C(O)CC[C@H](NC(=O)Oc1ccc(COC(=O)Nc2ccc(N(CCF)CCF)cc2)cc1)C(=O)O | 50
O=C(O)CC[C@H](NC(=O)Nc1ccc(COC(=O)Oc2ccc(N(CCCl)CCCl)cc2)cc1)C(=O)O | < 10
O=C(O)CC[C@H](NC(=O)Oc1ccc(COC(=O)Nc2ccc(N(CCCl)CCCl)cc2)cc1)C(=O)O | < 10
O=C(O)CC[C@H](NC(=O)Oc1ccc(CO)cc1)C(=O)O | 140
O=C(O)CC[C@H](NC(=O)Oc1ccc(COC(=O)Oc2ccc(N(CCF)CCF)cc2)cc1)C(=O)O | < 10
O=C(O)CC[C@H](NC(=O)Nc1ccc(COC(=O)Nc2ccc(N(CCF)CCF)cc2)cc1)C(=O)O | 50

Assay: Cytotoxicity was evaluated against LS174T-stCPG2(Q)3-expressing cell clone
Type: functional
Settings: Homo sapiens
In short: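 LS174T colon cells stably transfected with surface-tethered mutant CPG2 (stCPG2(Q)3) plasmid; 2 × 10^6 cells seeded, confluent at 48 h. Compound added from DMSO stock in full medium, a similar dose re-added after 1 h, then 20 h more. Cells reseeded in quadruplicate at ~2 × 10^3/well, grown to control confluence; sulforhodamine-B at 590 nm, IC50 by interpolation.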

SMILES | IC50 [µM]
Nc1ccc(N(CCF)CCF)cc1 | 121
O=C(O)CC[C@H](NC(=O)Oc1ccc(COC(=O)Oc2ccc(N(CCCl)CCCl)cc2)cc1)C(=O)O | 0.42
O=C(O)CC[C@H](NC(=O)Nc1ccc(COC(=O)Oc2ccc(N(CCF)CCF)cc2)cc1)C(=O)O | 264
O=C(O)CC[C@H](NC(=O)Nc1ccc(COC(=O)Nc2ccc(N(CCCl)CCCl)cc2)cc1)C(=O)O | 0.46
O=C(O)CC[C@H](NC(=O)Oc1ccc(COC(=O)Nc2ccc(N(CCF)CCF)cc2)cc1)C(=O)O | 257
O=C(O)CC[C@H](NC(=O)Nc1ccc(COC(=O)Oc2ccc(N(CCCl)CCCl)cc2)cc1)C(=O)O | 0.48
CS(=O)(=O)OCCN(CCCl)c1ccc(C(=O)O)cc1 | 27.8
O=C(O)CC[C@H](NC(=O)Oc1ccc(COC(=O)Nc2ccc(N(CCCl)CCCl)cc2)cc1)C(=O)O | 0.62
O=C(O)CC[C@H](NC(=O)Oc1ccc(COC(=O)Oc2ccc(N(CCF)CCF)cc2)cc1)C(=O)O | 128
Oc1ccc(N(CCF)CCF)cc1 | 323
O=C(O)CC[C@H](NC(=O)Nc1ccc(COC(=O)Nc2ccc(N(CCF)CCF)cc2)cc1)C(=O)O | 184

Assay: Kinetic parameter (half-life prodrug/drug) was evaluated
Type: ADME
Settings: not given
In short: (§1)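 10 mM stocks diluted 100-fold to 100 µM in CPG2 assay buffer (100 mM Tris-HCl pH 7.3, 260 µM ZnCl2) at 37 °C. Remaining starting material followed by isocratic C18 HPLC in 10 mM ammonium acetate pH 5.0/methanol, UV at compound-specific wavelength, via repeat injections every 7.5 min or fresh-vial injections every 1 min.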

SMILES | T1/2 [min]
O=C(O)CC[C@H](NC(=O)Oc1ccc(COC(=O)Oc2ccc(N(CCCl)CCCl)cc2)cc1)C(=O)O | 13.7
O=C(O)CC[C@H](NC(=O)Nc1ccc(COC(=O)Oc2ccc(N(CCF)CCF)cc2)cc1)C(=O)O | < 10
O=C(O)CC[C@H](NC(=O)Nc1ccc(COC(=O)Nc2ccc(N(CCCl)CCCl)cc2)cc1)C(=O)O | 7.6
O=C(O)CC[C@H](NC(=O)Nc1ccc(COC(=O)Oc2ccc(N(CCCl)CCCl)cc2)cc1)C(=O)O | 0.3
O=C(O)CC[C@H](NC(=O)Oc1ccc(COC(=O)Nc2ccc(N(CCCl)CCCl)cc2)cc1)C(=O)O | 8.1
O=C(O)CC[C@H](NC(=O)Nc1ccc(COC(=O)Nc2ccc(N(CCF)CCF)cc2)cc1)C(=O)O | 0.4

Assay: Kinetic parameter (half-life) was evaluated; NA ='Not applicable'
Type: ADME
Settings: not given
In short: as §1

SMILES | T1/2
O=C(O)CC[C@H](NC(=O)Oc1ccc(COC(=O)Nc2ccc(N(CCF)CCF)cc2)cc1)C(=O)O | Not Active
O=C(O)CC[C@H](NC(=O)Oc1ccc(CO)cc1)C(=O)O | Not Active
O=C(O)CC[C@H](NC(=O)Oc1ccc(COC(=O)Oc2ccc(N(CCF)CCF)cc2)cc1)C(=O)O | Not Active
Oc1ccc(N(CCF)CCF)cc1 | Not Active
